Measured values taken from ChEMBL document CHEMBL4480417, “Methylsulfonylated Polyketides Produced by Neosartorya udagawae HDN13-313 via Exogenous Addition of Small Molecules” (J Nat Prod, 2019).
The source made the active and inactive calls. The rule behind the calls is not given here.

Legend:
HL-60 = experiment: Cytotoxicity against human HL60 cells at 30 uM after 72 hrs by MTT assay; type: cell-based; conditions: hl-60, 72 h
HCT-116 = experiment: Cytotoxicity against human HCT116 cells at 30 uM after 72 hrs by MTT assay; type: cell-based; conditions: hct-116, 72 h
K562 = experiment: Cytotoxicity against human K562 cells at 30 uM after 72 hrs by MTT assay; type: cell-based; conditions: k562, 72 h
HeLa = experiment: Cytotoxicity against human HeLa cells at 30 uM after 72 hrs by MTT assay; type: cell-based
HepG2 = experiment: Lipid lowering activity in human HepG2 cells assessed as reduction in oleic acid-induced lipid accumulation at 10 uM after 24 hrs by oil red O staining based spectrophotometric method; type: functional, cell-based
Method in brief: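 HepG2 cells in log phase seeded at 1.2 × 10^4 cells/well, grown 12 h to 70–80% confluence, then serum-starved 12 h in serum-free DMEM. Oleic acid added (final 80 μM) with test agent or simvastatin (final 10 μM), 24 h. Blank: DMEM only; OA alone as negative control. Cells fixed in 4% paraformaldehyde, rinsed with 60% 2-propanol, stained with 0.3% Oil Red O for 1 h, dye dissolved in DMSO, OD 358 nm; ≥3 experiments, mean ± SEM.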

SMILES | Activity (HL-60) | Activity (HCT-116) | Activity (K562) | Activity (HeLa) | Activity (HepG2)
COc1c(O)c(O)c(C)c(S(C)(=O)=O)c1O | Non-Toxic | Non-Toxic | Non-Toxic | Non-Toxic | 
CCC(C)(C)C(=O)O[C@H]1C[C@@H](C)C=C2C=C[C@H](C)[C@H](CC[C@@H]3C[C@@H](O)CC(=O)O3)[C@H]21 |  |  |  |  | Active
COc1c(O)ccc2c(=O)oc3cc(CO)cc(O)c3c(=O)c12 | Non-Toxic | Non-Toxic | Non-Toxic | Non-Toxic | 
COc1cc(S(C)(=O)=O)cc2c(=O)oc3cc(CO)cc(O)c3c(=O)c12 | Non-Toxic | Non-Toxic | Non-Toxic | Non-Toxic | Active
